Laboratory results as given in ChEMBL document CHEMBL1140919, “Structure-based drug design of novel Aurora kinase A inhibitors: structural basis for potency and specificity” (J Med Chem, 2009).
Each block holds one compound with its values, some of them ahead of it.

Columns and labels:
Aurora kinase A = Aurora kinase A (Homo sapiens, UniProt O14965, T288D); assay: Inhibition of Aurora kinase A T288D mutant expressed in Escherichia coli BL21 DE3
[1] = test system: T1, Aurora kinase A (Homo sapiens), O14965 [T288D]; assay: Inhibition of Aurora kinase A T288D mutant expressed in Escherichia coli BL21 DE3 at 10 uM
T1 sequence (whole entry): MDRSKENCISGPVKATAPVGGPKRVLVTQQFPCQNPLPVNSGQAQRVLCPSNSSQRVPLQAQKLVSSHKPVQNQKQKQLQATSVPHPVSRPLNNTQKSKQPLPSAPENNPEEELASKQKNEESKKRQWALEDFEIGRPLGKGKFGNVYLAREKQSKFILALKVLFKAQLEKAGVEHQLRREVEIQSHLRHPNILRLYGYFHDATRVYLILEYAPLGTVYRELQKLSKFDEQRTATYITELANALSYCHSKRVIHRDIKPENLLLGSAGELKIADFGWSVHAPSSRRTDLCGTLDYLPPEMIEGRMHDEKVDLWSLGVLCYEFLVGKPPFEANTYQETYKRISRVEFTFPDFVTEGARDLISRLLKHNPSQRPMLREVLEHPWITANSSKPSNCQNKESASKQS

[2] = target: Inhibitor of nuclear factor kappa-B kinase subunit epsilon (Homo sapiens) (UniProt Q14164); assay: Inhibition of IKK epsilon at 1 uM relative to control
[3] = target: 5'-AMP-activated protein kinase catalytic subunit alpha-1 (Homo sapiens) (UniProt Q13131); assay: Inhibition of AMPK alpha-1/beta-1/gamma-1 at 1 uM relative to control
[4] = target: Proto-oncogene tyrosine-protein kinase Src (Homo sapiens) (UniProt P12931); assay: Inhibition of SRC at 1 uM relative to control
[5] = target: Aurora kinase A (Homo sapiens) (UniProt O14965); assay: Inhibition of AURKA at 1 uM relative to control
Sequence of Aurora kinase A (Homo sapiens) (O14965 whole entry): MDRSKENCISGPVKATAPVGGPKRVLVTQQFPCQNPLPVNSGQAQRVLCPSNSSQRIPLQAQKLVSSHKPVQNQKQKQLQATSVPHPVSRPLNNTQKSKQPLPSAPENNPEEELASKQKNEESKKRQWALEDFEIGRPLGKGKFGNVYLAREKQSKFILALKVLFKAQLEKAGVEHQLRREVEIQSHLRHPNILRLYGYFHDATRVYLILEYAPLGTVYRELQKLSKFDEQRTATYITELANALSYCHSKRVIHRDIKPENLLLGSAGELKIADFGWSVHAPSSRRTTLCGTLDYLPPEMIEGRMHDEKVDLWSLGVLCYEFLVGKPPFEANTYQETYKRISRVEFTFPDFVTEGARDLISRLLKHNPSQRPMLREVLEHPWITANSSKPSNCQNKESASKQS

[6] = target: Serine/threonine-protein kinase mTOR (Homo sapiens) (UniProt P42345); assay: Inhibition of FRAP1 at 1 uM relative to control
[7] = target: Ephrin type-A receptor 1 (Homo sapiens) (UniProt P21709); assay: Inhibition of EPHA1 at 1 uM relative to control
[8] = target: Receptor tyrosine-protein kinase erbB-2 (Homo sapiens) (UniProt P04626); assay: Inhibition of ERBB2 at 1 uM relative to control
[9] = target: High affinity nerve growth factor receptor (Homo sapiens) (UniProt P04629); assay: Inhibition of NTRK1 at 1 uM relative to control
Sequence of High affinity nerve growth factor receptor (Homo sapiens) (P04629 33-796 limits assumed): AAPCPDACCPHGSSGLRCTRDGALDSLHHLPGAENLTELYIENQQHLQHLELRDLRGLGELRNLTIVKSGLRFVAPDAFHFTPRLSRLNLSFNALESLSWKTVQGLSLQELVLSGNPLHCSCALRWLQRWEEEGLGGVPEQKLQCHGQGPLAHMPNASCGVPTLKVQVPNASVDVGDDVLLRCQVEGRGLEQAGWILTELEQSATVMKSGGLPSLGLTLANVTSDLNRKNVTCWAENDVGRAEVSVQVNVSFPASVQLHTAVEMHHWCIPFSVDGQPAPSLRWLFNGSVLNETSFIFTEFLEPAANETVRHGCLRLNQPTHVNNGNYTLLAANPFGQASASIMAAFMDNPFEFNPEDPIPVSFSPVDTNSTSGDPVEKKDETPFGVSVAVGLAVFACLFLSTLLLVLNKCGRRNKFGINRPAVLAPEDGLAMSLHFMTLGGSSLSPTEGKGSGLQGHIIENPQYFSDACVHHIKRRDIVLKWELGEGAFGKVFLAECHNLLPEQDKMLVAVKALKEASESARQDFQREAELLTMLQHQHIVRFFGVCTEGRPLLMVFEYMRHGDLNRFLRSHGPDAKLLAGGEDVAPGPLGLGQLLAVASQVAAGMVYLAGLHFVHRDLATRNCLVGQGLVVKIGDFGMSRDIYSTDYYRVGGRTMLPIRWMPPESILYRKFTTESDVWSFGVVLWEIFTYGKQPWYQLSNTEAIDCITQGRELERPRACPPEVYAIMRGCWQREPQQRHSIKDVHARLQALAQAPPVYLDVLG

[10] = target: Tyrosine-protein kinase ABL1 (Homo sapiens) (UniProt P00519); assay: Inhibition of ABL1 at 1 uM relative to control
Sequence of Tyrosine-protein kinase ABL1 (Homo sapiens) (P00519 whole entry): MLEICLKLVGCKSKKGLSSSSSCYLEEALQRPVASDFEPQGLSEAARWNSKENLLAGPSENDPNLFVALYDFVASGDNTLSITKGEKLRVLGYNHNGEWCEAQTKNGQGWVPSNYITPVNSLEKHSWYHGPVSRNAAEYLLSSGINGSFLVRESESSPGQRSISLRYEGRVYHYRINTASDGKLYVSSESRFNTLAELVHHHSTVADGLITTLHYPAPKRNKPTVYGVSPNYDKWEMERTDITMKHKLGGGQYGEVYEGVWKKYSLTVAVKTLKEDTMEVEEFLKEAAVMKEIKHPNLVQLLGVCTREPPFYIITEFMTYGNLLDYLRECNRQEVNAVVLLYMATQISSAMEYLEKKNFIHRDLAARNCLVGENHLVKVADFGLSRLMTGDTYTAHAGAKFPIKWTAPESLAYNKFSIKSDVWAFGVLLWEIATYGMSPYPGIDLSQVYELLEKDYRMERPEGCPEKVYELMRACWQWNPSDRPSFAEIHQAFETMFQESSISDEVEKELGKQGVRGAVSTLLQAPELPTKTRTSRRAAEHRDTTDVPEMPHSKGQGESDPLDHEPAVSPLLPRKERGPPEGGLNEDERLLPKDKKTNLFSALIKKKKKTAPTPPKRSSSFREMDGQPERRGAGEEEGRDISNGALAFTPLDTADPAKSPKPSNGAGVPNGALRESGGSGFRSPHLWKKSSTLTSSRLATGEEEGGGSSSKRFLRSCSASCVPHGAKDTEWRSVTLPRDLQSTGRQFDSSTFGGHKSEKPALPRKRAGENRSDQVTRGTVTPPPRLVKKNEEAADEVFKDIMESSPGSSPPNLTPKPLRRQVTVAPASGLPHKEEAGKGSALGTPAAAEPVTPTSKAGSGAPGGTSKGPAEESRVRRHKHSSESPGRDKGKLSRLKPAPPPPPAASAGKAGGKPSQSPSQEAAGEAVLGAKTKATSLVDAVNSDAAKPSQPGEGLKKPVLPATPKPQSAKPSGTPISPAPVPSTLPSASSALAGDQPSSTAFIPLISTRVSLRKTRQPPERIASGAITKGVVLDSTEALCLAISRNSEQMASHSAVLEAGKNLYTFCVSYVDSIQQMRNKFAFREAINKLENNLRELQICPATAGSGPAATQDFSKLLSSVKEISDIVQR

[11] = target: Mast/stem cell growth factor receptor Kit (Homo sapiens) (UniProt P10721); assay: Inhibition of KIT at 1 uM relative to control
Sequence of Mast/stem cell growth factor receptor Kit (Homo sapiens) (P10721 whole entry): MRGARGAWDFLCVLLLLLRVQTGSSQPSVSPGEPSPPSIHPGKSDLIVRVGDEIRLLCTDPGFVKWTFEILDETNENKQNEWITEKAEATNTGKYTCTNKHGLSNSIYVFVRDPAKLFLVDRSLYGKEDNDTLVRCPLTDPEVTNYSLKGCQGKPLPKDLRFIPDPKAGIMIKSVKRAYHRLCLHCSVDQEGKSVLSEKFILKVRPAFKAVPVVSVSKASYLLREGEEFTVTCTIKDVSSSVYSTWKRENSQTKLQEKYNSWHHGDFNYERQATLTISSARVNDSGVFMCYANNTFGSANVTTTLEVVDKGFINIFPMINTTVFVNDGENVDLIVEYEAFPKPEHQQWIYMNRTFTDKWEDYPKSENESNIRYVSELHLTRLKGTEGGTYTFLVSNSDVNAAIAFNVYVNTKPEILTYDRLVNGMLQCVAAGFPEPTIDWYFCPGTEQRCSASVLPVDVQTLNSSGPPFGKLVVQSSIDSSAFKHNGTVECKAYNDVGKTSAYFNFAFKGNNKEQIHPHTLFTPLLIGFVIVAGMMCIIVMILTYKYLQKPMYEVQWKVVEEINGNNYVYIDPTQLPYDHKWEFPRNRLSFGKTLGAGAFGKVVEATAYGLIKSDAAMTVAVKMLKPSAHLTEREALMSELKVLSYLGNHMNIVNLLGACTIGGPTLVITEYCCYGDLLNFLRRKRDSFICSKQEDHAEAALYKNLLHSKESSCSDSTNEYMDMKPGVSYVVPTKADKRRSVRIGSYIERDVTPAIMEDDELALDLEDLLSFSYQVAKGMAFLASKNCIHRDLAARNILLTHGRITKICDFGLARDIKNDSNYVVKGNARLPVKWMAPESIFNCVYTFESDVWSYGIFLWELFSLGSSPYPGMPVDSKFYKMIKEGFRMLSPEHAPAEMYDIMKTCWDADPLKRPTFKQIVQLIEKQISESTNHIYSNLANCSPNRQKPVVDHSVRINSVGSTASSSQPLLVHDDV

[12] = target: Hepatocyte growth factor receptor (Homo sapiens) (UniProt P08581); assay: Inhibition of cMET at 1 uM relative to control
[13] = target: Proto-oncogene tyrosine-protein kinase receptor Ret (Homo sapiens) (UniProt P07949); assay: Inhibition of RET at 1 uM relative to control
[14] = target: Angiopoietin-1 receptor (Homo sapiens) (UniProt Q02763); assay: Inhibition of TEK at 1 uM relative to control
Sequence of Angiopoietin-1 receptor (Homo sapiens) (Q02763 whole entry): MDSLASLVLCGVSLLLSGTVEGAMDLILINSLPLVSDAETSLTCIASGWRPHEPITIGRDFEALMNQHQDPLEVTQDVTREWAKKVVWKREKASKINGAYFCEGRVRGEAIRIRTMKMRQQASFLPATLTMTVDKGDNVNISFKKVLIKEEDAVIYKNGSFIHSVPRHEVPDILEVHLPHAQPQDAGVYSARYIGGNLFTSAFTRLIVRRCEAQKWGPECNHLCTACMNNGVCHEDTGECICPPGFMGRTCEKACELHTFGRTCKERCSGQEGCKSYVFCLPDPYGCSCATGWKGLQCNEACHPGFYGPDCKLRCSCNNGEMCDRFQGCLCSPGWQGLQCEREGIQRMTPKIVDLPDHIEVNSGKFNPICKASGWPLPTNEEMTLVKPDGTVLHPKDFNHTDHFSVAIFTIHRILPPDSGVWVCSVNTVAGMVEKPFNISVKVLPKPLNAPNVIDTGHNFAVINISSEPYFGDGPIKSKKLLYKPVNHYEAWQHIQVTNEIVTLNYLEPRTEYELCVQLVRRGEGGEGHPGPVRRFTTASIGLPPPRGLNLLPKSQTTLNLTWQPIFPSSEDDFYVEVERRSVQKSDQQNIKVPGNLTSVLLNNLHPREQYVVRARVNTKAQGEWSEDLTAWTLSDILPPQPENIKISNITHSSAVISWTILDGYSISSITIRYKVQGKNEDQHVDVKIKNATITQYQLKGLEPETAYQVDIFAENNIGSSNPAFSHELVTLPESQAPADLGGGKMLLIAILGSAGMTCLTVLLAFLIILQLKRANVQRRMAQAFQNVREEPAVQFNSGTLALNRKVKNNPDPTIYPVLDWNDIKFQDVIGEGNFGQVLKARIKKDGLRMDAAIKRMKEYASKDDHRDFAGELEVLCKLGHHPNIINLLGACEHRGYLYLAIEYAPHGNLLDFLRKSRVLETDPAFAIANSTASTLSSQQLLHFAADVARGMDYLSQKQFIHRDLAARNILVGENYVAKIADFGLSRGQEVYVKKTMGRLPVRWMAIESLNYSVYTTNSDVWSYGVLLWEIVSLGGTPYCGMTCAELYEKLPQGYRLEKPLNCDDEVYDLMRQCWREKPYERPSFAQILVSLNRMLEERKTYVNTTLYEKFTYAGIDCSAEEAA

[15] = target: Mitogen-activated protein kinase 14 (Homo sapiens) (UniProt Q16539); assay: Inhibition of MAPK14 at 1 uM relative to control
[16] = target: Cyclin-dependent kinase 2 (Homo sapiens) (UniProt P24941); assay: Inhibition of CDK2/Cyclin A at 1 uM relative to control
[17] = test system: RAF proto-oncogene serine/threonine-protein kinase (Homo sapiens), P04049 [Y340D,Y341D]; assay: Inhibition of cRaf Y340D/Y341D mutant at 1 uM relative to control
[18] = target: Aurora kinase B (Homo sapiens) (UniProt Q96GD4); assay: Inhibition of AURKB at 1 uM relative to control
Sequence of Aurora kinase B (Homo sapiens) (Q96GD4 whole entry): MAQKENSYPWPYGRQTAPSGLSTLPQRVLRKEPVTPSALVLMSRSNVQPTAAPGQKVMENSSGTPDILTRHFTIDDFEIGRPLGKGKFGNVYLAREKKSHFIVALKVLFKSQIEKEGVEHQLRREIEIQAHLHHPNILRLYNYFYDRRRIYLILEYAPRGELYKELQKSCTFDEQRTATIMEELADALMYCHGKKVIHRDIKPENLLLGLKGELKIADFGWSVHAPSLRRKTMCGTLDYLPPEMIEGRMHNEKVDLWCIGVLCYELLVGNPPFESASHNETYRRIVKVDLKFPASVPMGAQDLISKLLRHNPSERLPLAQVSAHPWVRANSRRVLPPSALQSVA

[19] = target: Aurora kinase A (Homo sapiens) (UniProt O14965); assay: Inhibition of Aurora kinase A Thr288 autophosphorylation in human HCT116 cells by Western blot; format: cell-based; conditions: HCT-116
Method in brief: (§1)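 HCT-116 cells, 4 × 10^5 per well, were seeded for 24 h and synchronized with 40 ng/mL nocodazole for 16 h. They were then exposed to compound at 0.625–40 µM for 2 h at 37 °C. Cells were lysed in SDS sample buffer (pH 6.8, 2% SDS) at 95 °C for 10 min, and 50 µg was run on SDS-PAGE. Blots were probed for phospho-Aurora A (Thr288) and phospho-histone H3 (Ser10) with HRP detection.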

[20] = target: Phosphatidylinositol 4,5-bisphosphate 3-kinase catalytic subunit gamma isoform (Homo sapiens) (UniProt P48736); assay: Inhibition of PIK3CG at 1 uM relative to control
[21] = target: Insulin-like growth factor 1 receptor (Homo sapiens) (UniProt P08069); assay: Inhibition of IGF1R at 1 uM relative to control
[22] = target: Serine/threonine-protein kinase Chk1 (Homo sapiens) (UniProt O14757); assay: Inhibition of CHK1 at 1 uM relative to control
[23] = target: 3-phosphoinositide-dependent protein kinase 1 (Homo sapiens) (UniProt O15530); assay: Inhibition of PDK1 at 1 uM relative to control
[24] = target: Aurora kinase B (Homo sapiens) (UniProt Q96GD4); assay: Inhibition of Aurora kinase B in human HCT116 cells assessed as reduced phosphorylated histone H3 levels by Western blot; format: cell-based; conditions: HCT-116; method in brief: as §1
[25] = target: Glycogen synthase kinase-3 beta (Homo sapiens) (UniProt P49841); assay: Inhibition of GSK3-beta at 1 uM relative to control
[26] = target: Aurora kinase C (Homo sapiens) (UniProt Q9UQB9); assay: Inhibition of AURKC at 1 uM relative to control
Sequence of Aurora kinase C (Homo sapiens) (Q9UQB9 whole entry): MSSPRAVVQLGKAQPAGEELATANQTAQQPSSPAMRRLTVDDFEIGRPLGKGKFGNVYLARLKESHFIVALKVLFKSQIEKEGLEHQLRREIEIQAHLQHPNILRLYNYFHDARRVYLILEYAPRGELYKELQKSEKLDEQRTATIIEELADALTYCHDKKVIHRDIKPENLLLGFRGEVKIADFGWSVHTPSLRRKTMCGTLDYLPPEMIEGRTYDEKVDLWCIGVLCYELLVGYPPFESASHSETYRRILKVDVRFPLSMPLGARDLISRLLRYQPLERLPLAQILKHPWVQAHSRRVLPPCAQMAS

[27] = target: Receptor-type tyrosine-protein kinase FLT3 (Homo sapiens) (UniProt P36888); assay: Inhibition of FLT3 at 1 uM relative to control
[28] = target: Tyrosine-protein kinase JAK2 (Homo sapiens) (UniProt O60674); assay: Inhibition of JAK2 at 1 uM relative to control
[29] = target: Epidermal growth factor receptor (Homo sapiens) (UniProt P00533); assay: Inhibition of EGFR at 1 uM relative to control
[30] = target: Serine/threonine-protein kinase PLK1 (Homo sapiens) (UniProt P53350); assay: Inhibition of PLK1 at 1 uM relative to control
[31] = target: Vascular endothelial growth factor receptor 1 (Homo sapiens) (UniProt P17948); assay: Inhibition of FLT1 at 1 uM relative to control
[32] = target: ALK tyrosine kinase receptor (Homo sapiens) (UniProt Q9UM73); assay: Inhibition of ALK at 1 uM relative to control
[33] = target: RAC-alpha serine/threonine-protein kinase (Homo sapiens) (UniProt P31749); assay: Inhibition of AKT1 at 1 uM relative to control

- IC50 (Aurora kinase A): 1620 nM
Compound: COc1ccc(/C=N/Nc2[nH]nc(C)c2C(=O)NCc2ccc(OC)cc2)cc1

- IC50 (Aurora kinase A): 838 nM
Compound: COc1ccc(/C=N/Nc2[nH]nc(C)c2C(=O)NCc2cccc(OC)c2)cc1

- IC50 (Aurora kinase A): 449 nM
Compound: COc1ccc(/C=N/Nc2[nH]nc(C)c2C(=O)Nc2cccc(OC)c2)cc1

- inhibition [1]: 50%
- IC50 (Aurora kinase A): 11500 nM
Compound: CCOC(=O)c1c(C)n[nH]c1N/N=C/c1ccc2[nH]ccc2c1

- inhibition [1]: 33.9%
- IC50 (Aurora kinase A): 15100 nM
Compound: CCOC(=O)c1c(C)n[nH]c1N/N=C/c1ccc(OC)cc1

- IC50 (Aurora kinase A): 1940 nM
Compound: COc1ccc(/C=N/Nc2[nH]nc(C)c2C(=O)NCCc2c[nH]cn2)cc1

- IC50 (Aurora kinase A): 5250 nM
Compound: COc1ccc(/C=N/Nc2[nH]nc(C)c2C(=O)OCc2ccccc2)cc1

- IC50 (Aurora kinase A): 1570 nM
Compound: COc1ccc(/C=N/Nc2[nH]nc(C)c2C(=O)Nc2ccc(N(C)C)cc2)cc1

- IC50 (Aurora kinase A): 1450 nM
Compound: COc1ccc(/C=N/Nc2[nH]nc(C)c2C(=O)Nc2ccc(F)cc2)cc1

- inhibition [1]: 36.5%
Compound: CCOC(=O)c1c(C)n[nH]c1N/N=C/c1ccc(F)cc1

- IC50 (Aurora kinase A): 1580 nM
Compound: COc1ccc(/C=N/Nc2[nH]nc(C)c2C(=O)NCc2ccccc2)cc1

- IC50 (Aurora kinase A): 960 nM
Compound: COc1ccc(/C=N/Nc2[nH]nc(C)c2C(=O)Nc2ccc(OC)c(OC)c2)cc1

- IC50 (Aurora kinase A): 1070 nM
Compound: COc1ccc(/C=N/Nc2[nH]nc(C)c2C(=O)NCCc2c[nH]c3ccccc23)cc1

- IC50 (Aurora kinase A): 1350 nM
Compound: COc1ccc(/C=N/Nc2[nH]nc(C)c2C(=O)NCCc2ccccc2)cc1

- inhibition [1]: 3.6%
Compound: CCOC(=O)c1c(C)n[nH]c1N/N=C/Cc1ccccc1

- inhibition [1]: 41%
Compound: CCOC(=O)c1c(C)n[nH]c1N/N=C/c1ccc(N2CCN(C)CC2)cc1

- IC50 (Aurora kinase A): 1580 nM
Compound: COc1ccc(/C=N/Nc2[nH]nc(C)c2C(=O)NCCc2ccc(OC)cc2)cc1

- inhibition [2]: -8%
- inhibition [3]: 31%
- inhibition [4]: 33%
- inhibition [5]: 91%
- inhibition [6]: -6%
- inhibition [7]: 51%
- inhibition [8]: 26%
- inhibition [9]: 66%
- inhibition [10]: 17%
- inhibition [11]: 61%
- inhibition [12]: 19%
- inhibition [13]: 76%
- inhibition [14]: 4%
- inhibition [15]: 19%
- inhibition [16]: 48%
- inhibition [17]: -1%
- inhibition [18]: 36%
- Activity [19]: Dose-dependent effect
- inhibition [20]: -3%
- inhibition [21]: 11%
- inhibition [22]: 21%
- inhibition [23]: 17%
- Activity [24]: Dose-dependent effect
- inhibition [25]: 32%
- inhibition [26]: 45%
- inhibition [27]: 48%
- inhibition [28]: 56%
- inhibition [29]: 8%
- inhibition [30]: 11%
- inhibition [31]: 27%
- inhibition [32]: 1%
- inhibition [33]: 13%
Compound: COc1ccc(/C=N/Nc2[nH]nc(C)c2C(=O)Nc2cccc(NC(C)=O)c2)cc1

- inhibition [1]: 27.5%
Compound: CCOC(=O)c1c(C)n[nH]c1N/N=C/c1ccc(-c2ccccc2)cc1

- IC50 (Aurora kinase A): 719 nM
Compound: COc1ccc(/C=N/Nc2[nH]nc(C)c2C(=O)Nc2ccc(NC(C)=O)cc2)cc1

- IC50 (Aurora kinase A): 2900 nM
Compound: COc1ccc(/C=N/Nc2[nH]nc(C)c2C(=O)NCCc2cccc(OC)c2)cc1

- inhibition [1]: 16.4%
Compound: CCOC(=O)c1c(C)n[nH]c1N/N=C/c1ccccc1

- IC50 (Aurora kinase A): 1940 nM
Compound: COc1ccc(/C=N/Nc2[nH]nc(C)c2C(=O)NCCCc2ccccc2)cc1

- IC50 (Aurora kinase A): > 50000 nM
Compound: COc1ccc(/C=N/Nc2[nH]nc(C)c2C(=O)N(C)c2ccccc2)cc1

- IC50 (Aurora kinase A): > 50000 nM
Compound: COc1ccc(/C=N/Nc2[nH]nc(C)c2C(=O)N(C)Cc2ccccc2)cc1

- IC50 (Aurora kinase A): 1480 nM
Compound: COc1ccc(/C=N/Nc2[nH]nc(C)c2C(=O)NCCc2cccnc2)cc1

- inhibition [1]: 18.2%
Compound: CCOC(=O)c1c(C)n[nH]c1N/N=C(\C)c1ccc(OC)cc1

- IC50 (Aurora kinase A): 460 nM
Compound: COc1ccc(/C=N/Nc2[nH]nc(C)c2C(=O)Nc2ccc(OC)cc2)cc1

- IC50 (Aurora kinase A): 804 nM
Compound: COc1ccc(/C=N/Nc2[nH]nc(C)c2C(=O)Nc2ccccc2)cc1

- IC50 (Aurora kinase A): 1090 nM
Compound: COc1ccc(/C=N/Nc2[nH]nc(C)c2C(=O)Nc2ccccc2OC)cc1

- IC50 (Aurora kinase A): 1750 nM
Compound: COc1ccc(/C=N/Nc2[nH]nc(C)c2C(=O)NCc2cccc(NC(C)=O)c2)cc1

- inhibition [1]: 50.3%
- IC50 (Aurora kinase A): 13700 nM
Compound: CCOC(=O)c1c(C)n[nH]c1N/N=C/c1cccc2[nH]ccc12
